Measurements as given in ChEMBL document CHEMBL1821676, “Click to a focused library of benzyl 6-triazolo(hydroxy)benzoic glucosides: novel construction of PTP1B inhibitors on a sugar scaffold” (Eur J Med Chem, 2011).

Biological target: T1, Tyrosine-protein phosphatase non-receptor type 1 (Homo sapiens, UniProt P18031)
T1 sequence (P18031 whole entry): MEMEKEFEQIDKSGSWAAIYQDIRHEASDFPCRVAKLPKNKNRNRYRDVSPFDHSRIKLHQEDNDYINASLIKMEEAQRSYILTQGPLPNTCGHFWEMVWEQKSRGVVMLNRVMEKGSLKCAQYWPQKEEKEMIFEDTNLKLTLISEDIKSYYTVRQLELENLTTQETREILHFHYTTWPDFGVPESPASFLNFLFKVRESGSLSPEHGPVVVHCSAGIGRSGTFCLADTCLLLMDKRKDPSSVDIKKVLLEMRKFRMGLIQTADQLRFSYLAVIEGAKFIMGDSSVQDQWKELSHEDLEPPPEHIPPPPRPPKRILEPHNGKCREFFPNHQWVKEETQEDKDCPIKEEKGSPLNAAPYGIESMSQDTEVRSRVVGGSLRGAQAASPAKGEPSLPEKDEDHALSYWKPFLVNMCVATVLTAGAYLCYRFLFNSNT
Test: Inhibition of human recombinant PTP1B expressed in CHO cells assessed as p-nitorphenol production after 2 mins by microplate reader
Format: cell-based
Outline: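 Recombinant human PTP1B catalytic domain (30 nM) with 2 mM pNPP in 50 mM MOPS, pH 6.5, at 30 °C. pNP release was read continuously at 405 nm for 2 min, and the initial rate was taken from the early linear region. Inhibitors were diluted around the estimated IC50. IC50 came from a nonlinear fit of % inhibition vs [I] using a Hill-coefficient equation.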

O=C(O)c1cccc(O)c1 [3-HYDROXYBENZOIC ACID]
IC50: > 100 µM

O=C(O)c1cc(O)cc(O)c1 [3,5-DIHYDROXYBENZOIC ACID]
IC50: > 100 µM

O=C(O)c1cc(O)ccc1O [GENTISIC ACID]
IC50: > 100 µM
